In ChEMBL document CHEMBL1914385, “Isolation, structure, and biological activities of Fellutamides C and D from an undescribed Metulocladosporiella (Chaetothyriales) using the genome-wide Candida albicans fitness test” (J Nat Prod, 2011):
Converted amounts (≈) assume the structure as drawn. The source made the active and inactive calls. The calls are words filed in the database; no cut-off is given here. Non-standard residues stand in square brackets, D forms with d. Residues, ends and D or L forms follow the SMILES beside them. *: point of attachment. Myristoyl = CCCCCCCCCCCCCC(=O)*; Leu(ol) = CC(C)C[C@H](N)CO

Key:
Candida albicans [1] = test: Antifungal activity against Candida albicans harboring heterozygous deletion of orf19.5378/SCL1 after 24 hrs by NCCLS M27-P broth macrodilution method; assay type: functional
Aspergillus fumigatus = test: Antifungal activity against Aspergillus fumigatus MF5668 after 24 hrs by NCCLS M27-P broth macrodilution method; assay type: functional; settings: MF5668, 24 h
How it was run: (§1)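 MIC panel run in the fitness-test medium (modified RPMI), following an earlier published MIC method.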

Nakaseomyces glabratus = test: Antifungal activity against Candida glabrata MY1381 after 24 hrs by NCCLS M27-P broth macrodilution method; assay type: functional; settings: MY1381, 24 h; how it was run: as §1
[2] = tested on: Trichophyton mentagrophytes; test: Antifungal activity against Trichophyton mentagrophytes MF7004 after 24 hrs by NCCLS M27-P broth macrodilution method; assay type: functional; settings: MF7004, 24 h; how it was run: as §1
PC-3 = test: Growth inhibition of human PC3 cells; assay type: functional, cell-based
How it was run: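 PC-3 cells treated for 48 h across an 8-point dose series (final 50 000, 12 500, 3125, 781.3, 195.3, 48.8, 12.2, 3.1 nM). Viable cell mass was measured by ATP luminescence (Vialight) to give IC50.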

Candida albicans [3] = test: Ratio of lactacystin IC50 to compound IC50 for Candida albicans 26S proteasome
Candida albicans [4] = test: Antifungal activity against Candida albicans 2323 after 24 hrs by NCCLS M27-P broth macrodilution method; assay type: functional; settings: Candida albicans, 2323, 24 h; how it was run: as §1
Candida albicans [5] = test: Antifungal activity against Candida albicans after 24 hrs by NCCLS M27-P broth macrodilution method; assay type: functional
Candida tropicalis = test: Antifungal activity against Candida tropicalis MY1012 after 24 hrs by NCCLS M27-P broth macrodilution method; assay type: functional; settings: MY1012, 24 h; how it was run: as §1
Candida albicans [6] = test: Antifungal activity against Candida albicans harboring heterozygous deletion of orf19.3168/RPN8 after 24 hrs by NCCLS M27-P broth macrodilution method; assay type: functional
Candida albicans [7] = test: Ratio of gliotoxin IC50 to compound IC50 for Candida albicans 26S proteasome
Candida parapsilosis = test: Antifungal activity against Candida parapsilosis ATCC 22019 after 24 hrs by NCCLS M27-P broth macrodilution method; assay type: functional; settings: Lodderomyces parapsilosis, ATCC 22019, 24 h; how it was run: as §1
Pichia kudriavzevii = test: Antifungal activity against Candida krusei ATCC 6258 after 24 hrs by NCCLS M27-P broth macrodilution method; assay type: functional; settings: ATCC 6258, 24 h; how it was run: as §1
Candida albicans [8] = test: Antifungal activity against Candida albicans harboring heterozygous deletion of orf19.4088/NUP188 after 24 hrs by NCCLS M27-P broth macrodilution method; assay type: functional
[9] = Inhibition of Candida albicans 26S proteasome
How it was run: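 Chymotrypsin-like proteasome activity measured by luminogenic Proteasome-Glo assay, with modifications. Used whole-cell extracts of exponential-phase C. albicans, about 10⁶ cell equivalents per assay.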

Staphylococcus aureus = test: Antibacterial activity against Staphylococcus aureus MB2865; assay type: functional
Clavispora lusitaniae = test: Antifungal activity against Candida lusitaniae MY1396 after 24 hrs by NCCLS M27-P broth macrodilution method; assay type: functional; settings: MY1396, 24 h; how it was run: as §1
A549 = test: Growth inhibition of human A549 cells at 3.1 to 50000 nM
Candida albicans [10] = test: Antifungal activity against Candida albicans harboring heterozygous deletion of PRE4/orf19.4230 after 24 hrs by NCCLS M27-P broth macrodilution method; assay type: functional
Candida albicans [11] = test: Antifungal activity against Candida albicans harboring heterozygous deletion of PRE4/orf19.4230 at 0.01 to 10 ug/mL after 24 hrs by NCCLS M27-P broth macrodilution method; assay type: functional, organism-based
Candida albicans [12] = test: Antifungal activity against wild-type Candida albicans at 0.01 to 10 ug/mL after 24 hrs by NCCLS M27-P broth macrodilution method; assay type: functional, organism-based
Candida albicans [13] = test: Antifungal activity against Candida albicans at 200 ug/ml after 24 hrs by NCCLS M27-P broth macrodilution method; assay type: functional, organism-based
Candida albicans [14] = test: Antifungal activity against wild-type Candida albicans at 10 ug/mL after 24 hrs by NCCLS M27-P broth macrodilution method; assay type: functional, organism-based
Candida albicans [15] = test: Antifungal activity against Candida albicans harboring heterozygous deletion of PRE4/orf19.4230 at 10 ug/mL after 24 hrs by NCCLS M27-P broth macrodilution method; assay type: functional, organism-based

Structure (SMILES): CCCCCCCCCCC[C@@H](O)CC(=O)N[C@@H](CC(N)=O)C(=O)N[C@H](C(=O)N[C@H](C=O)C(C)C)C(O)CC(N)=O (stereo partly specified) [FELLUTAMIDE C]
- MIC (Candida albicans [1]): 2.5 µg/mL (≈ 4.27 µM)
- MIC (Aspergillus fumigatus): 16 µg/mL (≈ 27.3 µM)
- MIC (Nakaseomyces glabratus): 4 µg/mL (≈ 6.83 µM)
- MIC [2]: > 32 µg/mL
- IC50 (PC-3): 440 nM
- Ratio IC50 (Candida albicans [3]): 10
- MIC (Candida albicans [4]): 4 µg/mL (≈ 6.83 µM)
- MIC (Candida albicans [5]): 1.25 µg/mL (≈ 2.13 µM)
- MIC (Candida tropicalis): 4 µg/mL (≈ 6.83 µM)
- MIC (Candida albicans [6]): 2.5 µg/mL (≈ 4.27 µM)
- Ratio IC50 (Candida albicans [7]): 10
- MIC (Candida parapsilosis): 2 µg/mL (≈ 3.41 µM)
- MIC (Pichia kudriavzevii): 4 µg/mL (≈ 6.83 µM)
- MIC (Candida albicans [8]): 2.5 µg/mL (≈ 4.27 µM)
- IC50 [9]: 0.2 µg/mL (≈ 0.341 µM)
- MIC (Staphylococcus aureus): > 32 µg/mL
- MIC (Clavispora lusitaniae): 16 µg/mL (≈ 27.3 µM)
- growth inhibition (GI) (A549): inactive
- MIC (Candida albicans [10]): 2.5 µg/mL (≈ 4.27 µM)

Structure (SMILES): CCCCCCCCCCCCCC(=O)N[C@@H](CC(N)=O)C(=O)N[C@@H](CCC(N)=O)C(=O)N[C@H](C=O)CC(C)C (Myristoyl-Asn-Gln-Leu-aldehyde)
- Activity (Candida albicans [11]): Active
- Activity (Candida albicans [12]): Active

Structure (SMILES): CCCCCCCCCCC[C@@H](O)CC(=O)N[C@@H](CC(N)=O)C(=O)N[C@H](C(=O)N[C@H](C=O)CC(C)C)C(O)CC(N)=O (stereo partly specified) [FELLUTAMIDE D]
- MIC (Candida albicans [1]): 10 µg/mL (≈ 16.7 µM)
- MIC (Aspergillus fumigatus): 32 µg/mL (≈ 53.4 µM)
- MIC (Nakaseomyces glabratus): 8 µg/mL (≈ 13.3 µM)
- MIC [2]: > 32 µg/mL
- IC50 (PC-3): 160 nM
- Ratio IC50 (Candida albicans [3]): 10
- MIC (Candida albicans [4]): 16 µg/mL (≈ 26.7 µM)
- MIC (Candida albicans [5]): 1.25 µg/mL (≈ 2.08 µM)
- MIC (Candida tropicalis): 8 µg/mL (≈ 13.3 µM)
- MIC (Candida albicans [6]): 10 µg/mL (≈ 16.7 µM)
- Ratio IC50 (Candida albicans [7]): 10
- MIC (Candida parapsilosis): 8 µg/mL (≈ 13.3 µM)
- Activity (Candida albicans [11]): Active
- Activity (Candida albicans [12]): Active
- MIC (Pichia kudriavzevii): 8 µg/mL (≈ 13.3 µM)
- MIC (Candida albicans [8]): 10 µg/mL (≈ 16.7 µM)
- IC50 [9]: 0.2 µg/mL (≈ 0.333 µM)
- MIC (Staphylococcus aureus): > 32 µg/mL
- MIC (Clavispora lusitaniae): 32 µg/mL (≈ 53.4 µM)
- growth inhibition (GI) (A549): inactive
- MIC (Candida albicans [10]): 10 µg/mL (≈ 16.7 µM)

Structure (SMILES): CC(=O)N[C@@H](CSC(=O)[C@]1([C@@H](O)C(C)C)NC(=O)[C@H](C)[C@@H]1O)C(=O)O
- Activity (Candida albicans [13]): inactive

Structure (SMILES): CN1C(=O)[C@]23CC4=CC=C[C@H](O)[C@H]4N2C(=O)[C@@]1(CO)SS3 [GLIOTOXIN]
- MIC (Candida albicans [5]): 4 µg/mL (≈ 12.3 µM)

Structure (SMILES): CCCCCCCCCCCCCC(=O)N[C@@H](CC(N)=O)C(=O)N[C@@H](CCC(N)=O)C(=O)N[C@H](CO)CC(C)C (Myristoyl-Asn-Gln-[Leu(ol)])
- Activity (Candida albicans [14]): inactive
- Activity (Candida albicans [15]): inactive
